Assay outcomes: PubChem BioAssay, several laboratories
In the library only some 2% were active in any assay of this set; here they are far more common.
HSP90 inh – HSP90 inhibitors, primary screen, cell lysate, luminescence | AID 1789, 2009 | Heat shock protein HSP 90 (rabbit reticulocyte lysate; luciferase refolding) | hit rate 0.91% among 290,000 | inhibition, % at 5.6 µM | Rabbit reticulocyte lysate, luciferase refolding luminescence, 3 h;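 active = inhibition above the screen-wide mean plus 3 SD, computed separately per campaign, cut at about 16% in these data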;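 note: 0% = DMSO wells and 100% = 60 µM geldanamycin wells; inhibitors lower the luminescence because luciferase stays unfolded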
FLuc act counter – FLuc activators, initial screening, artefact control for FLuc-dependent activation tests, biochemical, ATPlite luminescence | Luciferin 4-monooxygenase (Photinus pyralis), P08659 | ATPlite luciferase biochemical, 10 min; 0 = ATP-free wells, 1 = DMSO control | activation factor at 10 µM | 200,000 tested, under 10 active;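 active = luciferase activation factor, scaled between plate controls, of at least 2 with compound at 10 µM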
Target sequence (P08659 whole entry, looked up): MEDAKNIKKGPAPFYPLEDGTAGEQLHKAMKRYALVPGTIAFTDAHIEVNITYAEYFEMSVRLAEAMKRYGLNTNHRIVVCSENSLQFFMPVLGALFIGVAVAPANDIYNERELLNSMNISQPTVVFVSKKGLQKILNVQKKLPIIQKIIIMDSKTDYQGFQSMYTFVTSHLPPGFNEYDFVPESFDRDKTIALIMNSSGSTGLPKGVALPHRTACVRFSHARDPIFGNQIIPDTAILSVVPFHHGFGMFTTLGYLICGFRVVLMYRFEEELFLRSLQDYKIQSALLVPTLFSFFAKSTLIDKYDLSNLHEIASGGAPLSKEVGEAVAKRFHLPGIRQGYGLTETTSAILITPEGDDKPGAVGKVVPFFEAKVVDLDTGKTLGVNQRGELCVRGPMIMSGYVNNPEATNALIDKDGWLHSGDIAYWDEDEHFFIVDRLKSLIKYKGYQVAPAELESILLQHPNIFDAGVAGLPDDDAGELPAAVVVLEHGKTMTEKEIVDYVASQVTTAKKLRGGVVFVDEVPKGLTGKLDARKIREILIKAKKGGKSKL
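Assay system: Luciferase/luciferin detection reagent, cell-free biochemical luciferase assay / Read-out: luciferase activation / Benchmarks: No-ATP low control, compound-free enzyme-plus-ATP high control / Medium: PBS buffer for ATP / Detection: luminescence measurement of luciferase light output / Schedule: 10 min at ambient temperature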
FLuc inh counter – firefly luciferase enzyme inhibitors, primary screen, artefact control for luciferase-based inhibitor screens, biochemical, luminescence, ATPLite; hit rate 1.5% among 200,000; 10 min; Luciferin 4-monooxygenase (Photinus pyralis), P08659; inhibition, % at 10 µM;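 active = inhibition above about 50% when tested at 10 µM, limit read from the data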
PPC-1+TRAIL kill – compounds killing PPC-1 cancer cells with TRAIL present, primary screen, TRAIL potentiator project, ATPLite luminescence, uHTS | hit rate 0.41% among 220,000 | cell killing (% activity), % at 4 µM or 5 µM | PPC-1 cells + TRAIL, ATPLite viability luminescence;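 active = cell killing above 50% in the first pass at 4 µM, then a duplicate retest at 5 µM averaging 50% or more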;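 note: plate controls were cells with TRAIL plus DMSO for no effect and medium-only wells lacking cells for full effect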
TRAIL sens C8 – viability loss with TRAIL in NB7+C8 cells, primary screen, TRAIL sensitizer project, cell-based, ATPlite luminescence | inhibition (viability loss, TRAIL sensitization), % at 10 µM | hit rate 1% among 360,000 | AID 624354, 2012;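 active = compounds causing at least 50% loss of cell viability in the single-dose screen, relative to plate controls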
Numbers without * were called inactive; x = no result given; ! = not active in a repeat.

SMILES | HSP90 inh | FLuc act counter | FLuc inh counter | PPC-1+TRAIL kill | TRAIL sens C8
Cc1[nH]n(C(N)=S)c(=O)c1N=Nc1cc(-c2ccc(Br)cc2)[nH]n1 | 12.8 | 0.4 | 56.4* | 8.5 | 22.5
COc1ccc(/C(C)=N/Nc2nncc3ccccc23)cc1 | 0.1 | x | x | x | 60.3*
c1ccn(-c2ccc(-c3ccn[nH]3)cc2)c1 | -2.1 | 0.5 | 52.4* | 9.7 | 12.3
NC(Cc1ccc(C(F)(F)F)cc1)c1csc(NC(=O)Nc2ccccc2)n1 (stereo not drawn) | x | x | x | x | -17.2
COC(=O)c1nnn(-c2ccsc2C(=O)OC)c1C(=O)OC | 1.6 | 1 | 0.6 | -1.8 | -14.2
Cc1ccc(-c2csc(SCC(=O)c3c(N)n(C4CC4)c(=O)[nH]c3=O)n2)cc1 | x | x | x | x | -1.4
Cc1ccc(-c2cc(-c3ccccc3)no2)c(O)c1 | 15.7 | 0.1 | 87.0* | 50.0 | 78.3*
COc1ccccc1OCCNC(=O)C1CC(=O)N(c2cccc(SC)c2)C1 (stereo not drawn) | x | x | x | x | 0.4
COc1ccc(/C=C(\C#N)C(=O)Nc2ccccn2)cc1 | 3.7 | x | x | x | 3.1
COc1ccc(S(=O)(=O)NCc2ccc(C(=O)N3CCc4ccccc4C3)cc2)cc1 | 3.6 | 1 | -3.7 | -9.9 | 5.0
COc1ccc(C(=O)Oc2ccc3c(c2)OCO3)cc1OC | 3.2 | 1 | 2.9 | 34.0 | -7.5
Cc1ccc2nc(-c3ccc(NC(=O)CCN4C(=O)c5ccccc5C4=O)cc3)sc2c1 | -3.0 | 0.3 | 67.5* | 32.0 | 82.5*
CC1CCN(c2nc3ccc(C(=O)N4CCN(Cc5ccc6c(c5)OCO6)CC4)cc3s2)CC1 | 57.6* | 1 | -4.1 | 19.9 | 22.4
CC(=O)c1sc(N/N=C\c2ccccc2O)nc1C | 1.0 | 0.3 | 68.2* | x | 35.0
CCOC(=O)Cc1cnc(NC(=O)CSc2nc(N)cc(N)n2)s1 | -7.9 | 1 | -2.1 | 25.5 | 2.4
Cc1cc(C)cc(N2C(N)=NC(N)=NC2c2ccccc2F)c1 (stereo not drawn) | 1.0 | x | x | x | 69.8*
Cc1ccc(C(=O)O/N=C2\CCS(=O)(=O)c3sccc32)cc1 | 2.2 | 0.7 | 25.4 | 10.3 | -2.4
COc1cc(NC(=O)Nc2nc(C(N)Cc3ccc(C(F)(F)F)cc3)cs2)cc(OC)c1OC (stereo not drawn) | x | x | x | x | 53.0*
Cc1cc(=O)n2cc(-c3ccccc3)nc2[nH]1 | 2.4 | 0.6 | 36.7 | 25.7 | 27.1
O=c1cc(-c2ccco2)oc2c1ccc1ccccc12 | 2.6 | 1 | -2.2 | 10.2 | 6.6
COC(=O)c1cn(NC(=O)c2cccc(OC)c2)c(=O)c2ccccc12 | 2.5 | 1.1 | -5.6 | 22.9 | -4.7
CC(=Nc1ccccc1)c1sc2ccccc2c1O | -3.1 | 0.4 | 60.8* | 30.0 | 34.6
O=c1[nH]c(/C=C/c2ccccc2F)nc2ccccc12 | 12.7 | x | x | x | 79.4*
Nc1ccccc1C(=O)NCCCN1CCN(c2cccc(Cl)c2)CC1 | x | x | x | x | 18.6
CN1CCN(Cc2nc3ccccc3c(=O)n2Cc2nc(-c3ccc4ccccc4c3)cs2)CC1 | 2.9 | 1 | -3.7 | -3.1 | 77.2*!
SMILES | HSP90 inh | FLuc act counter | FLuc inh counter | PPC-1+TRAIL kill | TRAIL sens C8
COc1cccc(C(=O)Nc2ccc(C(=O)O)cc2)c1 | -1.5 | 1 | -2.8 | 12.4 | 6.5
CN1CCCN(C(=O)c2cccc3ccccc23)CC1 | -0.2 | x | x | x | -4.5
Cc1ccc(C(=O)N/C(=C\c2ccc(-c3ccccc3[N+](=O)[O-])o2)C(=O)NCCCN(C)C)cc1 | 0.6 | x | x | x | 49.3*
Cc1ccsc1/C=N/NC(=O)CNC(=O)c1ccccc1 | -2.2 | x | x | x | -13.7
CC1(C)CN=C(N(C(=O)Nc2ccccc2)c2ccccc2F)S1 | 3.3 | x | x | 6.6 | 18.9
O=C1NC[C@H](CCCCN2C[C@H](Cc3ccc(O)cc3)N(Cc3ccccc3)C(=O)C2=O)N(CC2CCCCC2)C1=O | x | x | x | x | 4.0
CCOc1ccc2nc(NC(=O)CN3CCOCC3)sc2c1 | -3.0 | 0.4 | 61.3* | -5.8 | -3.7
CCCCCCCCC(c1nc2ccccc2[nH]1)N1CCN=C1c1cc2ccccc2[nH]1 (stereo not drawn) | x | x | x | x | 87.2*
N/C(=N\OC(=O)c1ccc(Cl)cc1Cl)c1cccnc1 | 7.2 | 0.1 | 92.8* | 47.1 | 61.3*
Clc1ccc(-c2cn(-c3nc4ccccc4s3)nn2)cc1 | x | x | x | x | 17.3
O=C(Nc1ccc(C(=O)O)cc1)/C(=C\C=C\c1ccccc1)NC(=O)c1ccccc1Cl | 4.6 | x | x | x | 53.9*
CCn1c(-c2cc(-c3ccc(C)cc3)nc3ccccc23)n[nH]c1=S | 0.7 | 0.7 | 32.2 | 18.9 | 6.2
Cc1nc(SCc2nnc(-c3ccc(Cl)cc3)o2)c2c3c(sc2n1)CCC3 | x | 1.1 | -5.3 | 14.3 | x
CCOc1ccc(OCCC(=O)N(CCC2=CCCCC2)c2c(N)n(Cc3ccccc3)c(=O)[nH]c2=O)cc1 | x | x | x | x | -14.8
O=C(COC(=O)C(O)c1ccccc1)c1ccc2c(c1)OCCO2 (stereo not drawn) | 1.6 | 0.2 | 84.0* | 5.9 | -2.8
O=C(NC1CCCCC1)N1CCN(c2ccccc2Cl)CC1 | -2.4 | x | x | x | 18.7
Cc1nc(NC(=O)C2CC2)sc1C(=O)N1CCCCC1 | -0.4 | 1.1 | -9.6 | 0.9 | 3.9
C=CCN(C(=O)c1csnn1)C(C(=O)NC1CCCCC1)c1ccc(F)cc1 (stereo not drawn) | 2.9 | x | x | x | 4.4
Oc1c(/C=N/Nc2cccc3cccnc23)ccc2ccccc12 | -0.3 | 0.9 | 6.1 | 22.2 | -6.4
COc1cccc(-c2cn3nc4c(nc3n2)CCCC4)c1 | -0.6 | 0.3 | 68.5* | 3.3 | 53.2*
CN(Cc1ccccc1)C(=O)c1ccc(Nc2nc(C(N)Cc3ccc(C(F)(F)F)cc3)cs2)nc1 (stereo not drawn) | x | x | x | x | 92.6*
CC1=C(C(=O)N(C(C)C)C(C)C)CC(CC(=O)NCCN2CCOCC2)C(=O)N1CCCN1CCCC1=O (stereo not drawn) | x | x | x | x | -2.1
CC(=O)c1cccc(NC(=O)C2Cc3c(-c4cccc(C(C)=O)c4)ccnc3O2)c1 (stereo not drawn) | x | x | x | x | 12.7
Nc1nc(=S)c2[nH]cnc2[nH]1 | x | x | x | x | 74.9*
CCN1/C(=C/c2ccc3cc(C)ccc3[n+]2CC)Sc2ccc3sccc3c21 | x | x | x | x | 94.3*
SMILES | HSP90 inh | FLuc act counter | FLuc inh counter | PPC-1+TRAIL kill | TRAIL sens C8
CCOC(=O)CSc1nc2ccccc2c(=O)n1C | 2.0 | 1 | 0.6 | 7.6 | 4.2
Oc1ccc(Br)cc1/C=N/NC(=S)NCCc1ccccc1 | -1.1 | x | x | x | 15.3
O=C(C(=O)N1CCN(c2ccccc2F)CC1)c1cn(CC(=O)N2CCCC2)c2ccccc12 | x | x | x | x | -7.5
NC(Cc1ccc(C(F)(F)F)cc1)c1csc(NC(=O)Nc2ccccc2Oc2ccccc2)n1 (stereo not drawn) | x | x | x | x | 87.2*
N/C(=N\OC(=O)c1ccc2c(c1)OCO2)c1ccc([N+](=O)[O-])cc1 | -3.0 | 0.9 | 14.9 | 19.8 | 14.9
O=C(COc1ccccc1[N+](=O)[O-])Nc1cccc(S(=O)(=O)N2CCCC2)c1 | x | x | x | x | -7.8
COc1ccc(S(=O)(=O)NNC(=O)C2COc3ccccc3O2)cc1[N+](=O)[O-] (stereo not drawn) | x | x | x | x | 9.8
COc1ccc(OCc2nc3ccccc3[nH]2)cc1 | 7.0 | 0.3 | 70.4* | 43.8 | 47.6
O=C(Nc1nccs1)c1ccc(N2CCOCC2)c([N+](=O)[O-])c1 | 3.8 | x | x | x | 11.6
